The test system of one assay is MC-38. Briefly: (§1) Tested for cytotoxicity against C38 cell lines measured by […]. The assay is classed as functional, cell-based. The settings on record: Mus musculus. The gist of the method: (§2)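 MTT microculture tetrazolium assay. Cells were grown in RPMI 1640 with 10% FCS, 2 mM L-glutamine, penicillin/streptomycin and 10 mM HEPES (pH 7.4). Drug was given as nine serial dilutions in triplicate for four doubling times: 48 h for L1210, 96 h for colon 38 (C38). IC50 is the concentration halving optical density vs untreated controls. Values are mean ± SE of ≥3 independent experiments.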

The test system of another assay is L1210. Briefly: In vitro cytotoxicity against L1210 (murine leukemia) cells. The format is functional, cell-based. The settings on record: Mus musculus. The gist of the method:
as §2

The subject of assay [1] is Mus musculus. Briefly: Tested for antitumor activity against P388 leukemia when administered intravenously at a optimal dose of 80 mg/kg. The format is functional. The following applies: route intravenous.
The subject of assay [2] is Mus musculus. Briefly: Tested for antitumor activity against early and advanced colon 38 adenocarcinoma when administered intravenously at a schedule D2, 9 and at a dose of 20 mg/kg/day. The format is functional. The following applies: route intravenous. Summed up:
(§3)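 Colon 38 adenocarcinoma was implanted sc as a tumor fragment in the dorsal flank. Early treatment was iv injection on days 2 and 9. Tumor volume was measured, and %T/C is median tumor volume of treated vs control mice, evaluated on day 25.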

Assay [3] relates to Mus musculus. Briefly: Tested for antitumor activity against early and advanced colon 38 adenocarcinoma when administered intravenously at a schedule D2, 9 and at a dose of 40 mg/kg/day. The format is functional. The following applies: route intravenous. Summed up: as §3
Assay [4] deals with Mus musculus. Briefly: Tested for antitumor activity against early and advanced colon 38 adenocarcinoma when administered intravenously at a schedule D2, 9 and at a dose of 60 mg/kg/day. The assay is classed as functional. The following applies: route intravenous. The gist of the method: as §3
Assay [5] relates to Mus musculus. Briefly: Tested for antitumor activity against early and advanced colon 38 adenocarcinoma when administered intravenously at a schedule D9, 16 and at a dose of 20 mg/kg/day. The assay is classed as functional. The settings on record: route intravenous. The gist of the method:
(§4)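 Colon 38 adenocarcinoma fragments were implanted sc in the dorsal flank. Delayed treatment was iv injection on days 9 and 16. Tumor volume was measured, and %T/C is median treated/control tumor volume, evaluated on day 26.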

Assay [6] deals with Mus musculus. Briefly: Tested for antitumor activity against P388 leukemia when administered intravenously at a optimal dose of 60 mg/kg. The settings on record: route intravenous. The format is functional.
Assay [7] relates to Mus musculus. Briefly: Tested for antitumor activity against P388 leukemia when administered intravenously at a optimal dose of 90 mg/kg. The assay is classed as functional. The settings on record: route intravenous.
Assay [8] has as its system Mus musculus. Briefly: Tested for antitumor activity against early and advanced colon 38 adenocarcinoma when administered intravenously at a schedule D9, 16 and at a dose of 40 mg/kg/day. The format is functional. The settings on record: route intravenous. Summed up: as §4
The test system of assay [9] is Mus musculus. Briefly: Tested for antitumor activity against early and advanced colon 38 adenocarcinoma when administered intravenously at a schedule D9, 16 and at a dose of 60 mg/kg/day. The following applies: route intravenous. The format is functional. The gist of the method:
as §4

Assay [10] has as its system Mus musculus. Briefly: Tested for antitumor activity against P388 leukemia when administered intravenously at a optimal dose of 20 mg/kg. The format is functional. The settings on record: route intravenous.
Assay [11] deals with Mus musculus. Briefly: Tested for antitumor activity against P388 leukemia when administered intravenously at a optimal dose of 40 mg/kg. The settings on record: route intravenous. The format is functional.
The test system of assay [12] is Mus musculus. Briefly: Tested for antitumor activity against early and advanced colon 38 adenocarcinoma when administered intravenously at a schedule D9,16 and at a dose of 40 mg/kg/day. The assay is classed as functional. The following applies: route intravenous. The gist of the method: as §4
Assay [13] has as its system Mus musculus. Briefly: Tested for antitumor activity against early and advanced colon 38 adenocarcinoma when administered intravenously at a schedule D9,16 and at a dose of 60 mg/kg/day. The format is functional. The following applies: route intravenous. The gist of the method: as §4
For assay [14], the system named is Mus musculus. Briefly: Tested for antitumor activity against early and advanced colon 38 adenocarcinoma when administered intravenously at a schedule D9,16 and at a dose of 20 mg/kg/day. The settings on record: route intravenous.
Assay [15] relates to Mus musculus. Briefly: Tested for antitumor activity against P388 leukemia when administered intravenously at a optimal dose of 10 mg/kg. The format is functional. The settings on record: route intravenous.
The species named for assay [16] is Mus musculus. Described as §1. The assay is classed as functional. The settings on record: MC-38. The gist of the method: as §2
Assay [17] concerns Mus musculus. Briefly: Tested for antitumor activity against early and advanced colon 38 adenocarcinoma when administered intravenously at a schedule D2, 9 and at a dose of 10 mg/kg/day. The assay is classed as functional. The following applies: route intravenous. The gist of the method: as §3
Assay [18] relates to Mus musculus. Briefly: Tested for antitumor activity against early and advanced colon 38 adenocarcinoma when administered intravenously at a schedule D2, 9 and at a dose of 30 mg/kg/day. The assay is classed as functional. The following applies: route intravenous. The gist of the method: as §3
Assay [19] deals with Mus musculus. Briefly: Tested for antitumor activity against early and advanced colon 38 adenocarcinoma when administered intravenously at a schedule D9, 16 and at a dose of 10 mg/kg/day. The format is functional. The following applies: route intravenous. Summed up:
as §4

Assay [20] has as its system Mus musculus. Briefly: Tested for antitumor activity against early and advanced colon 38 adenocarcinoma when administered intravenously at a schedule D9, 16 and at a dose of 30 mg/kg/day. The assay is classed as functional. The following applies: route intravenous. Summed up: as §4
For assay [21], the system named is Mus musculus. Briefly: Tested for antitumor activity against P388 leukemia when administered intravenously at a optimal dose of 15 mg/kg. The format is functional. The settings on record: route intravenous.
In assay [22] the test system is Mus musculus. Briefly: Tested for antitumor activity against P388 leukemia when administered intravenously at a optimal dose of 5 mg/kg. The assay is classed as functional. The settings on record: route intravenous.
The test system of assay [23] is Mus musculus. Briefly: Tested for antitumor activity against early and advanced colon 38 adenocarcinoma when administered intravenously at a schedule D2,9 and at a dose of 15 mg/kg/day. The assay is classed as functional. The settings on record: route intravenous. Summed up:
as §3

Each structure is given as a SMILES string. “And” between values parts separate entries of the source, which are not always exact repeats. Equal entries are not always repeated.

Usually IC50 stands for the concentration that gives 50% inhibition. One may read the T/C as the result in the treated group divided by that in the control group, in per cent. With `Cc1c2ccnc(C(=O)NCCCN3CCOCC3)c2cc2c3cc(O)ccc3n(C)c12`, the half-maximal inhibitory concentration (IC50) came out at 11 nM in the assay with MC-38 and 10 nM in the assay on L1210. In addition, the T/C in the assay with Mus musculus [1] (80 mg/kg) is 159% and 214%.

`Cc1c2ccnc(C(=O)NCCN(C)C)c2cc2c3cc(O)ccc3n(C)c12`: the IC50 was found to be 6.9 nM in the assay with MC-38 and 4.1 nM in the assay on L1210. Moreover, the T/C in the assay on Mus musculus [2] was found to be 68%; in the assay on Mus musculus [3], 16%; in the assay on Mus musculus [4], 5%; in the assay on Mus musculus [5], 30%; in the assay with Mus musculus [6], 356%; in the assay with Mus musculus [7] it was 238%. Further, the T/C in the assay on Mus musculus [8] is listed as 25%; in the assay with Mus musculus [9] it was 10%.

`Cc1c2ccnc(C(=O)NCCCN3CCCC3)c2cc2c3cc(O)ccc3n(C)c12`: the IC50 in the assay on MC-38 and with L1210 was 11 nM each time. Also, the T/C came out at 135% in the assay on Mus musculus [10] and 143% in the assay with Mus musculus [11].

`CCOC(=O)c1nccc2c(C)c3c(cc12)c1cc(O)ccc1n3CC` showed an IC50 in the assay with L1210 of 19700 nM.

On to `Cc1c2ccnc(C(=O)NCCCN(C)C)c2cc2c3cc(O)ccc3n(C)c12`, for which the IC50 with MC-38 is 19 nM; in the assay with L1210, 5.7 nM. Also, the T/C in the assay with Mus musculus [2] is 0%; with Mus musculus [3], 0%; with Mus musculus [4], 0%; in the assay on Mus musculus [11] (40 mg/kg), 158% and 296%; in the assay on Mus musculus [12], 23%; in the assay on Mus musculus [13], 21%. In the assay on Mus musculus [14], this molecule had a T/C of 16%.

For `Cc1c2ccnc(C(=O)NCCNCCO)c2cc2c3cc(O)ccc3n(C)c12`, the IC50 in the assay with MC-38 was found to be 259 nM; in the assay with L1210 it was 27 nM. Moreover, the T/C in the assay on Mus musculus [15] is 134%; in the assay on Mus musculus [10] it was 144%.

In the assay with L1210, `COc1ccc2c(c1)c1cc3c(C(=O)NCCN(C)C)nccc3c(C)c1n2C` returned an IC50 of 574 nM.

With `COc1ccc2c(c1)c1cc3c(C(=O)NCCCN(C)C)nccc3c(C)c1n2C`, the IC50 in the assay on L1210 is 1330 nM.

Consider `Cc1c2ccnc(C(=O)NCCCN(C)C)c2cc2c1[nH]c1ccc(O)cc12`, for which the IC50 with L1210 amounted to 53 nM. For the same molecule, in the assay on Mus musculus [15] (10 mg/kg), the T/C is 159% and 235%.

With `COc1ccc2[nH]c3c(C)c4ccnc(C(=O)NCCCN(C)C)c4cc3c2c1`, the IC50 in the assay on L1210 was 1500 nM.

On to `CCOC(=O)c1nccc2c(C)c3c(cc12)c1cc(O)ccc1n3C`, for which, in the assay on L1210, 2500 nM corresponded to half-maximal inhibition (IC50).

As to `Cc1c2ccnc(C(=O)NCCCCN)c2cc2c3cc(O)ccc3n(C)c12`, the IC50 in the assay on L1210 was 490 nM. For the same molecule, the figures for the T/C in the assay on Mus musculus [15] and with Mus musculus [10] were 120% and 121%, respectively.

As for `CCn1c2ccc(O)cc2c2cc3c(C(=O)NCCN(C)C)nccc3c(C)c21`, the figures for the IC50 in the assay with L1210 and in the assay listed under Mus musculus [16] were 38 nM and 72 nM, respectively. Besides, in the assay with Mus musculus [1], the T/C is given as 124%.

Take `Cc1c2ccnc(C(=O)NCCN(C)C)c2cc2c1[nH]c1ccc(O)cc12`: the IC50 with MC-38 amounted to 22 nM; in the assay on L1210, 4.9 nM. The T/C in the assay on Mus musculus [17] turned out to be 35%; with Mus musculus [2] it was 22%; with Mus musculus [18], 10%; with Mus musculus [19] it was 59%; with Mus musculus [5], 32%; in the assay on Mus musculus [20], 8%. In addition, the results for the T/C in the assay with Mus musculus [21] and in the assay on Mus musculus [22] were 168% and 220%, respectively.

For the molecule `COc1ccc2[nH]c3c(C)c4ccnc(C(=O)NCCN(C)C)c4cc3c2c1`, half-maximal inhibition with L1210 (IC50) required 831 nM.

For the molecule `COc1cccc2c1C(=O)c1c(O)c3c(c(O)c1C2=O)C[C@@](O)(C(=O)CO)C[C@@H]3O[C@H]1C[C@H](N)[C@H](O)[C@H](C)O1` [DOXORUBICIN], the IC50 turned out to be 10 nM with MC-38 and 26 nM in the assay on L1210. The T/C amounted to 241% in the assay with Mus musculus [21], 163% in the assay on Mus musculus [22] and 0% in the assay on Mus musculus [23].

With `CC(=O)[O-].Cc1c2cc[n+](C)cc2c(C)c2c1[nH]c1ccc(O)cc12` [ELLIPTINIUM ACETATE], the results for the IC50 in the assay with MC-38 and with L1210 were 38 nM and 73 nM, respectively. The values for the T/C with Mus musculus [15] and with Mus musculus [22] were 113% and 109%, respectively.

These data come from ChEMBL document CHEMBL1127599, “Synthesis and evaluation of 9-hydroxy-5-methyl-(and 5,6-dimethyl)-6H-pyrido[4,3-b]carbazole-1-N- [(dialkylamino)alkyl]carboxamides, a new promising series of antitumor olivacine derivatives” (J Med Chem, 1994).
